# Measured values: PMC3417325 (FEBS letters, 2010)
# Ends that are not written are not given here.
# Assays:
# [1] = system: S. aureus; conditions: cited from earlier work
# [2] = SPR, HNP1 peptides on soluble Lipid II immobilized on the chip surface; format: binding; conditions: peptide at 0.1, 1 or 10 µM, supplemental Figure 1
# Outline: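 The ligand was short-chain, water-soluble farnesyl (three-isoprene) Lipid II, made with M. flavus vesicles, C18 HPLC-purified and confirmed by mass spectrometry. Signals were corrected by subtracting a control flow-cell.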
# [3] = ANTS/DPX leakage assay from LUVs
# Outline: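 LUVs (250 nm, 600 µM final lipid) were loaded with 12.5 mM ANTS and 45 mM DPX by freeze-thaw and 0.4-µm extrusion, then gel-filtered. Buffer was high-salt (5 mM HEPES, 100 mM NaCl, pH 7.4) or low-salt (10 mM NaCl). Twofold defensin dilutions were added, with a water blank and 0.25% Triton X-100 for 100%. Ex 353/Em 515 nm; % leakage = (Ft−F0)/(F100−F0)×100.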
# [4] = system: Staphylococcus aureus ATCC 29213; format: cell-based; conditions: peptide 256 and 128 µg/ml, 15 min exposure, growth monitored 12 h
Molecule,Activity against Gram-positive bacteria / bactericidal activity [1],Binding of peptide to immobilized soluble Lipid II [2],"Leakage from LUVs with increasing content of POPG ([3]; POPC:POPG = 1:0, 3:2, 2:3, 0:1, HNP1 0.19 to 100 µg/ml, 1 h, triplicate)","Membrane activity (leakage from POPG LUVs) ([3]; POPG LUVs, panel of six α-defensins, high and low salt, over 24 h (Figure 1))",Bacterial growth after exposure to HNP1 [4]
"HNP4: fourth α-defensin discovered in neutrophils (VCSCRLVFCRRTELRVGNCLIGGVSFTYCCTRV; disulfide (positions not given here); ends not checked; UniProt P12838 64-96, looked up)",ineffective against Gram-positive bacteria,–,–,–,–
Human Neutrophil Peptide 1 [HNP1],potently bactericidal,bound Lipid II dose-dependently,increasingly pronounced,reduced,bacterial growth did not measurably recover
"HD-5: human α-defensin stored in granules of Paneth cells (peptide, UniProt Q01523 20-94, looked up, Defensin-5) Defensin alpha 5: ESLQERADEATTQKQSGEDNQDLAISFAGNGLSALRTSGSQARATCYCRTGRCATRESLSGVCEISGRLYRLCCR",potently bactericidal,–,–,–,–
